# Assay results taken from PMC7578760 (iScience, 2020).
# Experiments:
# ERK1/2 = experiment: Western blot of activated ERK1/2 in 293T^CIC cells; assay type: cell-based, human; details: 10 μM, 4 h
# DUSP6 [1] = experiment: Western blot of DUSP6 expression in 1205Lu melanoma cells; assay type: cell-based; details: 1205Lu (BRAF^V600E), 2 μM PLX4032, 0, 6, 24 h
# ERK signaling = experiment: Block of ERK signaling in MCF7 cells; assay type: cell-based, human
# DUSP6 [2] = experiment: Western blot of DUSP6 expression in 293T / 293T^CIC cells; assay type: cell-based, human; details: parental 293T, 10 ng/mL FGF, various times; SCH772984 10 μM
# How it was run: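 Parental and CIC-knockout 293T cells grown in high-glucose DMEM with 10% FBS and penicillin-streptomycin. Cells stimulated with 10 ng/mL FGF for various times, with or without 10 uM ERK inhibitor, then lysed. DUSP6 detected by western blot.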
smiles,measurement,setting,value
CN1CCN(c2ccc(-c3ccncc3-c3cc(F)c(O)c(F)c3)cc2)CC1 [LJH685],levels of activated ERK1/2,ERK1/2,did not reduce the levels of activated ERK1/2
CCCS(=O)(=O)Nc1ccc(F)c(C(=O)c2c[nH]c3ncc(-c4ccc(Cl)cc4)cc23)c1F [PLX4032],DUSP6 expression,DUSP6 [1],time-dependent decrease of DUSP6 expression
O=C(Nc1ccc2[nH]nc(-c3ccncc3)c2c1)[C@@H]1CCN(CC(=O)N2CCN(c3ccc(-c4ncccn4)cc3)CC2)C1 [SCH772984],effectiveness to block ERK signaling,ERK signaling,not effective to block the ERK signaling in MCF7 cells
same,DUSP6 expression,DUSP6 [2],drop
